Assay results reported in ChEMBL document CHEMBL3259644, “Dibenzo[1,4,5]thiadiazepine: a hardly-known heterocyclic system with neuroprotective properties of potential usefulness in the treatment of neurodegenerative diseases” (Eur J Med Chem, 2014).

Columns and labels:
SH-SY5Y [1] = assay: Neuroprotective activity in human SH-SY5Y cells assessed as protection against rotenone-oligomycin-induced toxicity at 3 uM preincubated for 24 hrs before rotenone-oligomycin addition measured after 24 hrs by lactate dehydrogenase release assay; assay type: functional
How it was run: (§1)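 Pre-incubation: compound given to cells (10^5/well, serum-free DMEM) for 24 h. Medium then replaced with fresh medium holding compound plus rotenone 30 µM and oligomycin A 10 µM for another 24 h. LDH release read. Protection = 100 minus normalized toxin-induced LDH release above basal. Mean of 4 independent experiments in triplicate.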

SH-SY5Y [2] = assay: Neuroprotective activity in human SH-SY5Y cells assessed as protection against rotenone-oligomycin-induced toxicity at 3 uM co-incubated with rotenone-oligomycin measured after 24 hrs by lactate dehydrogenase release assay; assay type: functional
How it was run: (§2)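 Co-incubation: cells (10^5/well, serum-free DMEM) given compound together with rotenone 30 µM plus oligomycin A 10 µM for 24 h. Cell death by LDH release. Protection: basal LDH subtracted from toxin-induced release, normalized to 100%, then subtracted from 100. Mean of 4 independent experiments in triplicate.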

SH-SY5Y [3] = assay: Antioxidant activity in human SH-SY5Y cells assessed as rotenone-oligomycin-induced sequestering of mitochondrial free radicals at 0.3 uM after 120 mins using DCFH-DA by fluorescence microplate reader analysis; assay type: functional
How it was run: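 Intracellular ROS probe: cells grown to confluence, loaded with 10 µM DCFH-DA for 45 min, basal fluorescence read. Rotenone 30 µM, oligomycin A 10 µM and compound 0.3 µM then added together at t = 0. Fluorescence change read after 120 min (ex 485/em 520 nm). Trolox 0.3 µM served as positive control. Mean of 3 independent experiments.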

SH-SY5Y [4] = assay: Neuroprotective activity in human SH-SY5Y cells assessed as protection against rotenone-oligomycin-induced toxicity at 0.3 uM preincubated for 24 hrs before rotenone-oligomycin addition measured after 24 hrs by lactate dehydrogenase release assay; assay type: functional; how it was run: as §1
[5] = Cytotoxicity against human SH-SY5Y cells assessed as cell viability at 3 uM after 24 hrs by lactate dehydrogenase release assay; assay type: cell-based; settings: read-out: Activity
How it was run: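 Cells plated at 10^5 per well at least 48 h beforehand, in serum-free DMEM, before confluence. Exposed to compound at 3 µM for 24 h. LDH released to medium measured by colorimetric kit (492/620 nm), expressed as extracellular versus total LDH.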

[6] = Permeability of the compound by PAMPA; assay type: physicochemical; settings: read-out: permeability
How it was run: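 PAMPA-BBB: filter impregnated with porcine brain lipid in dodecane (20 mg/mL). Compound at 100 µg/mL in PBS pH 7.4:ethanol 70:30 in donor. Acceptor held PBS:ethanol 70:30. Incubated 240 min at 25 °C. Acceptor concentration read by UV-Vis at five wavelengths, in four wells, at least three runs. Mean ± SD. 10 reference drugs validated each run.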

SH-SY5Y [7] = assay: Inhibition of calcium channel in human SH-SY5Y cells assessed as blockade of K+-evoked cytosolic calcium increase at 3 uM after 15 mins using Fluo-4/AM by fluorescence microplate reader analysis; assay type: cell-based
How it was run: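 Confluent cells loaded with Fluo-4/AM 4 µM for 1 h at 37 °C, washed twice in Krebs-Hepes, then 15 min at room temperature. Compound (3 µM) applied 10 min before K+ raised to 70 mM final. Triton X-100 (5%) and MnCl2 (1 mM) gave maximal and basal fluorescence. Nifedipine 3 µM as positive control. Mean of 3 experiments.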

SH-SY5Y [8] = assay: Neuroprotective activity in human SH-SY5Y cells assessed as protection against rotenone-oligomycin-induced toxicity at 1 uM co-incubated with rotenone-oligomycin measured after 24 hrs by lactate dehydrogenase release assay; assay type: functional; how it was run: as §2
SH-SY5Y [9] = assay: Neuroprotective activity in human SH-SY5Y cells assessed as protection against rotenone-oligomycin-induced toxicity at 0.3 uM co-incubated with rotenone-oligomycin measured after 24 hrs by lactate dehydrogenase release assay; assay type: functional; how it was run: as §2
Cholinesterase = Cholinesterase (Equus caballus, UniProt P81908); assay: Inhibition of horse serum BuChE using butyrylthiocholine as substrate by UV spectroscopic analysis
SH-SY5Y [10] = assay: Neuroprotective activity in human SH-SY5Y cells assessed as protection against rotenone-oligomycin-induced toxicity at 1 uM preincubated for 24 hrs before rotenone-oligomycin addition measured after 24 hrs by lactate dehydrogenase release assay; assay type: functional; how it was run: as §1

Sequence of Cholinesterase (P81908 whole entry): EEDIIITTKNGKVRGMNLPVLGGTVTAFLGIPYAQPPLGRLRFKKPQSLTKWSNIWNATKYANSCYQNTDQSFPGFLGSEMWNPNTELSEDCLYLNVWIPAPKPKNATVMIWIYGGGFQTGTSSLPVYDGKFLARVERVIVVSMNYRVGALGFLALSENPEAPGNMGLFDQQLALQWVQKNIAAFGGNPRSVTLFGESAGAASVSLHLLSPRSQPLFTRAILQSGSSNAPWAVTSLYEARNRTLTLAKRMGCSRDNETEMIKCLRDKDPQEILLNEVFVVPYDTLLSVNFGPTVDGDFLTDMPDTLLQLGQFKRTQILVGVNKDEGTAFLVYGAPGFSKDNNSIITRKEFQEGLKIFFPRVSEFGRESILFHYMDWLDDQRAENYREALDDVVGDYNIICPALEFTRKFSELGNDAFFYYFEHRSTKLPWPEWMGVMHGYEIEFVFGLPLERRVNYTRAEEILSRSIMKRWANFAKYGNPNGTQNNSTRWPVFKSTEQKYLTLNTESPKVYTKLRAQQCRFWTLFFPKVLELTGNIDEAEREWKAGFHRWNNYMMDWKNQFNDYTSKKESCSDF

Structure (SMILES) | Activity (SH-SY5Y [1]) [%] | Activity (SH-SY5Y [2]) [%] | Activity (SH-SY5Y [3]) [%] | Activity (SH-SY5Y [4]) [%] | viability at 24 h, 3 µM [5] [%] | Papp [6] [×10⁻⁶ cm/s] | inhibition (SH-SY5Y [7]) [%] | Activity (SH-SY5Y [8]) [%] | Activity (SH-SY5Y [9]) [%] | IC50 (Cholinesterase) [µM] | Activity (SH-SY5Y [10]) [%]
Cc1c(C)c2c(c(C)c1O)CCC(C)(C(=O)O)O2 (stereo unspecified) [TROLOX] | 56.1 | 55.7 | 22.3 |  |  |  |  |  |  |  | 
CC(=O)n1c2ccccc2sc2cc(Cl)ccc2n1C(C)=O | 81.5 | 63.2 | 24.3 | 64.8 | 100 | 10.1 | 21.5 | 59.2 | 49 | > 100 | 76.6
O=C(CCN1CCCCC1)n1c2ccccc2sc2ccc(Cl)cc2n1C(=O)CCN1CCCCC1 | 96.4 | 63 | 18.8 | 84.6 | 100 | 5.3 | 16.2 | 55.4 | 53 | > 100 | 90.4
CC(=O)n1[nH]c2ccc([N+](=O)[O-])cc2sc2ccccc21 | 72.7 | 21.9 |  | 83.8 | 100 | 3.9 |  | 27.8 | 26.2 | > 100 | 75.8
COC(=O)C1=C(C)NC(C)=C(C(=O)OC)C1c1ccccc1[N+](=O)[O-] |  |  |  |  |  |  | 47.9 |  |  |  | 
Clc1ccc2c(c1)Sc1ccccc1N=N2 | 84.4 | 38.8 |  | 90.3 | 100 | 12.3 |  | 31.4 | 40.5 | > 100 | 90.2
CN(C)CCC(=O)n1c2ccccc2sc2ccc(Cl)cc2n1C(=O)CCN(C)C | 96.1 | 15.9 |  | 75.9 | 100 | 14.2 |  | 20.4 | 8.1 | 0.7 | 92.1
CN1CCN(CC(=O)n2c3ccccc3sc3ccc(Cl)cc3n2C(=O)CN2CCN(C)CC2)CC1 | 97.5 | 35.7 | 24.3 | 86 | 100 | 5.9 | 9.3 | 42.6 | 50.6 | > 100 | 96.4
O=C(CCN1CCCC1)n1c2ccccc2sc2ccc(Cl)cc2n1C(=O)CCN1CCCC1 | 92.4 | 32.7 |  | 99.3 | 100 | 3.7 |  | 45.9 | 40.7 | > 100 | 94.6
COc1ccc2c(c1)sc1ccccc1n(C(C)=O)n2C(C)=O | 95.7 | 53.8 | 21.6 | 89.7 | 100 | 12.6 | 13.1 | 50.1 | 49.9 | > 100 | 97
CC(=O)n1c2ccccc2sc2cc(C(F)(F)F)ccc2n1C(C)=O | 92.2 | 35.8 |  | 76.4 | 100 | 4 |  | 35 | 20.7 | > 100 | 91.1
CC(=O)n1c2ccccc2sc2ccc(Cl)cc2n1C(C)=O | 91.1 | 38.3 |  | 79.8 | 100 | 12.3 |  | 38.3 | 9.3 | > 100 | 88.9
O=C(CN1CCCCC1)n1c2ccccc2sc2cccc(Cl)c2n1C(=O)CN1CCCCC1 | 83.4 | 35.6 |  | 90.5 | 100 | 7.3 |  | 38.2 | 43.3 | 0.9 | 83.9
